Laboratory results reported in ChEMBL document CHEMBL1154626, “Novel, potent, and selective quinoxaline-based 5-HT(3) receptor ligands. 1. Further structure-activity relationships and pharmacological characterization” (J Med Chem, 2009).
Each block holds one compound with its values, some of them ahead of it. The source made the active and inactive calls. No cut-off for these calls is given here.

Legend:
[1] = biological target: T1, 5-hydroxytryptamine receptor 3A (Cavia porcellus, UniProt O70212); assay: Antagonist activity at 5HT3 receptor in spontaneously beating guinea pig right atrium assessed as inhibition of serotonin-induced maximum response by noncompetitive binding assay; type: tissue-based, Cardiac atrium; details: read-out: IC50
T1 sequence (O70212 whole entry): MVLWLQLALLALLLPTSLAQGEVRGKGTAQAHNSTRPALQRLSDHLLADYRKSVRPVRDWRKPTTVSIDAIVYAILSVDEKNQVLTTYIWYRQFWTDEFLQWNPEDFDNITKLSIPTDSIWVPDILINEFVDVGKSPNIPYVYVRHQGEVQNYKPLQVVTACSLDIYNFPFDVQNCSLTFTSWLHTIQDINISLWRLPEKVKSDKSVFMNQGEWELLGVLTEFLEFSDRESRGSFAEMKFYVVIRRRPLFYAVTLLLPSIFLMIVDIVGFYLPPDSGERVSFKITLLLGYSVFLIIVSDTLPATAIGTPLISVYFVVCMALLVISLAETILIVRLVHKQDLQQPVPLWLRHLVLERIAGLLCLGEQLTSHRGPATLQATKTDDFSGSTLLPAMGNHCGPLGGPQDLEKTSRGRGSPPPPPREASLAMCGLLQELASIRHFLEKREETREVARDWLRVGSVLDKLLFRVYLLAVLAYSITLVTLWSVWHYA
Outline: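 Spontaneously beating guinea pig right atria, exposed 30 min to test compound at 10 μM, followed by cumulative 5-HT log concentration-response curves versus control. Mean ± SEM of five to seven observations.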

Rattus norvegicus [2] = assay: Agonist activity at 5HT3 receptor in iv dosed Sprague-Dawley rat assessed as induction of bradycardia measured after 5 to 30 mins post-treatment by von Bezold-Jarisch reflex test; type: functional
Outline: (§1)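 Urethane-anesthetized rats, compound given iv. Agonism was scored as the compound itself evoking the von Bezold-Jarisch reflex (bradycardia). Antagonism was tested by giving the compound iv 5, 15 or 30 min before phenylbiguanide (PBG) and scoring the reduction of PBG-evoked bradycardia. ED50 is the dose giving half of the maximal bradycardia evoked by the same compound.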

Rattus norvegicus [3] = assay: Plasma concentration in rat at 0.25 mg/kg, iv; type: ADME, organism-based; design: dose 0.25 mg/kg, route intravenous; details: in vivo
Outline: (§2)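 Rats dosed iv at 0.25–1 mg/kg and sacrificed 30 min after injection. Mean ± SEM of three animals. Brain/plasma ratio assumes 1 g tissue equals 1 mL water.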

Brain = assay: Drug level in rat brain at 0.5 mg/kg, iv; type: ADME, organism-based; design: dose 0.5 mg/kg, route intravenous; details: in vivo, BLD = below limit of detection; outline: as §2
[4] = Ratio of drug level from brain to plasma in rat at 1 mg/kg, iv; type: ADME, organism-based; design: dose 1 mg/kg, route intravenous
Outline: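 Rats given a single iv injection (0.25–1 mg/kg) and killed 30 min afterwards. Brain/plasma ratio calculated assuming 1 g tissue equals 1 mL water. Three animals per dose, mean ± SEM.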

[5] = biological target: T2, 5-hydroxytryptamine receptor 3A (Rattus norvegicus, UniProt P35563); assay: Displacement of [3H]LY278584 from 5HT3 receptor in rat cortical homogenate
T2 sequence (P35563 whole entry): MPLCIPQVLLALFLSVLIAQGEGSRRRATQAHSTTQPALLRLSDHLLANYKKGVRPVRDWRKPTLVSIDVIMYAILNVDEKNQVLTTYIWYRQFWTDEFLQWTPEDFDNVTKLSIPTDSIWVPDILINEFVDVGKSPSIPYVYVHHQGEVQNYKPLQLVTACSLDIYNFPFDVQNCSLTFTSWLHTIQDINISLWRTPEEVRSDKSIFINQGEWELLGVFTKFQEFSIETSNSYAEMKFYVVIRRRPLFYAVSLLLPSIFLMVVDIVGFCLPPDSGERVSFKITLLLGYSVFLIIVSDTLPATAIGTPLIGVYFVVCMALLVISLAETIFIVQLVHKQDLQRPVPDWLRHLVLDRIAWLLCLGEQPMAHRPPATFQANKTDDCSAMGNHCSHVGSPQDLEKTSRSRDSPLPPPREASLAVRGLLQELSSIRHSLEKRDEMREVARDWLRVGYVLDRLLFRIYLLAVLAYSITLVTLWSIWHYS
Outline: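 Rat cortical homogenate, competition against [3H]LY278584 binding. Ki is the concentration giving half-maximal inhibition of binding, as the mean ± S.E.M. of three determinations.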

[6] = biological target: T3, 5-hydroxytryptamine receptor 1A (Rattus norvegicus, UniProt P19327); assay: Displacement of [3H]8-OHDPAT from 5HT1A receptor in rat hippocampus; type: tissue-based
T3 sequence (P19327 whole entry): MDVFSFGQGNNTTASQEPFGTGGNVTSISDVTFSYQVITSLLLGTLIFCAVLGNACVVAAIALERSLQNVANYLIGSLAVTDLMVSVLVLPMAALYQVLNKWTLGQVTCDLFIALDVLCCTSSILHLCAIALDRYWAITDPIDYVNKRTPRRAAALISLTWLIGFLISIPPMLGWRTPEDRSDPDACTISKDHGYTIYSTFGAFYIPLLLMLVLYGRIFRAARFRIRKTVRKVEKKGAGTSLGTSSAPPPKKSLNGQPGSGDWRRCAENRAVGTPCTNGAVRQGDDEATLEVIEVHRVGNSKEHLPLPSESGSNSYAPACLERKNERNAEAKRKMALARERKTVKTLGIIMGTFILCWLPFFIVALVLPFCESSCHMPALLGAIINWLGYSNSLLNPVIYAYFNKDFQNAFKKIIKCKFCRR

[7] = biological target: 5-hydroxytryptamine receptor 2A (Rattus norvegicus, UniProt P14842); assay: Displacement of [3H]ketanserin from 5HT2A receptor in rat cortex
Chain of 5-hydroxytryptamine receptor 2A (P14842 whole entry): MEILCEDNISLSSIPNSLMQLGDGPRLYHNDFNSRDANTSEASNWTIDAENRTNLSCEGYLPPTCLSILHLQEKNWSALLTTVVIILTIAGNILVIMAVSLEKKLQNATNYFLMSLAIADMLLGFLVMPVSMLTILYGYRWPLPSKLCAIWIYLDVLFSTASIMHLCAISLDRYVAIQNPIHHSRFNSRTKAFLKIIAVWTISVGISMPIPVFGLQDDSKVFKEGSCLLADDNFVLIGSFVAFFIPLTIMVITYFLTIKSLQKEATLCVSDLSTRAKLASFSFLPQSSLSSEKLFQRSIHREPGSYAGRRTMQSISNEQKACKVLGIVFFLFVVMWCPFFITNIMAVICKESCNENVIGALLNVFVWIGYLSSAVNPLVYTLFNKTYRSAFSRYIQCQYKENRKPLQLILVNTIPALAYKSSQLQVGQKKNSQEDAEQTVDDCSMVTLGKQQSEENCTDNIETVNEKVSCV

[8] = biological target: T4, Alpha-2A adrenergic receptor (Rattus norvegicus, UniProt P22909); assay: Displacement of [3H]RX821002 from adrenergic alpha2 receptor in rat cortex
T4 sequence (P22909 whole entry): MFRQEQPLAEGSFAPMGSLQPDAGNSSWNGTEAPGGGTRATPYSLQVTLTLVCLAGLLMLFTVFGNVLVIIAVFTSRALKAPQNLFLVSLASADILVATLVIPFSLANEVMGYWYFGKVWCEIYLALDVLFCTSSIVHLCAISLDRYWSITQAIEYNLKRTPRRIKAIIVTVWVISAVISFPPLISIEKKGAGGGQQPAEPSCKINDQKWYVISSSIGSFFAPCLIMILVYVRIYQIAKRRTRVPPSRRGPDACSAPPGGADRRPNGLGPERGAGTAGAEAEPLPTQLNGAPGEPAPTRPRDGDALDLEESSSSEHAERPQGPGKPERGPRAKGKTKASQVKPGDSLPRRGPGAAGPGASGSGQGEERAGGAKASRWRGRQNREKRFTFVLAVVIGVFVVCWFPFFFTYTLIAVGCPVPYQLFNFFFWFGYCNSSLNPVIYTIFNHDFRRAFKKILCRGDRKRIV

D(1A) dopamine receptor = D(1A) dopamine receptor (Rattus norvegicus, UniProt P18901); assay: Displacement of [3H]SCH-23390 from dopamine D1 receptor in rat striatum
Chain of D(1A) dopamine receptor (P18901 whole entry): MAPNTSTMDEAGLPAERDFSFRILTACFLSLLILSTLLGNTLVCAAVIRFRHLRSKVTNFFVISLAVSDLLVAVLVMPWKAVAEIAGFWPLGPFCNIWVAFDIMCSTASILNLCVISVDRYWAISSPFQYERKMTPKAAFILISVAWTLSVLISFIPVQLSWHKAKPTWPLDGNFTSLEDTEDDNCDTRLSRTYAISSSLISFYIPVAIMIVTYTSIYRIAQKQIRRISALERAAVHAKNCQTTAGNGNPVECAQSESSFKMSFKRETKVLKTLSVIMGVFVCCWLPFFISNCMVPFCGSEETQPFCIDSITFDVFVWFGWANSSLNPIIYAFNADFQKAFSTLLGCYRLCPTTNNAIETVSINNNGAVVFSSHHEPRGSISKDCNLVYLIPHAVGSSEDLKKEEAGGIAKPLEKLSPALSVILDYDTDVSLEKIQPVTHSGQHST

D(2) dopamine receptor = D(2) dopamine receptor (Rattus norvegicus, UniProt P61169); assay: Displacement of [3H]spiperone from dopamine D2 receptor in rat striatum
Chain of D(2) dopamine receptor (P61169 whole entry): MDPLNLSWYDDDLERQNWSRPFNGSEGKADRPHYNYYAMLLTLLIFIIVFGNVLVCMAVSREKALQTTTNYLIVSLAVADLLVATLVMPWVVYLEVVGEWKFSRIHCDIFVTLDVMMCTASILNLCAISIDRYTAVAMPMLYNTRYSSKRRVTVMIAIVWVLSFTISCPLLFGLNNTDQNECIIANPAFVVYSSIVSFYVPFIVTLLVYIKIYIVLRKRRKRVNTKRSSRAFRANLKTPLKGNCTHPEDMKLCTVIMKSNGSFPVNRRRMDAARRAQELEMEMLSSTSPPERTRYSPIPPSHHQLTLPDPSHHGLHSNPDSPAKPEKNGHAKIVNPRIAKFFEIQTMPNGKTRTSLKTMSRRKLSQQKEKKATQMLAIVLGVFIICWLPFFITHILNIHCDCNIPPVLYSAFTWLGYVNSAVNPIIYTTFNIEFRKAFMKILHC

Rattus norvegicus [9] = assay: Antagonist activity at 5HT3 receptor in iv dosed Sprague-Dawley rat assessed as inhibition of 1-phenylbiguanide-induced bradycardia administered 5 mins before 1-phenylbiguanide challenge measured after 5 to 30 mins post-treatment by von Bezold-Jarisch reflex test; type: functional; outline: as §1
Rattus norvegicus [10] = assay: Agonist activity at 5HT3 receptor in Sprague-Dawley rat assessed as induction of bradycardia at 10 ug/kg, iv measured after 5 to 30 mins post-treatment by von Bezold-Jarisch reflex test; type: functional; outline: as §1
Rattus norvegicus [11] = assay: Antagonist activity at 5HT3 receptor in Sprague-Dawley rat assessed as inhibition of 1-phenylbiguanide-induced bradycardia at 10 ug/kg, iv administered 5 mins before 1-phenylbiguanide challenge measured after 5 to 30 mins post-treatment by von Bezold-Jarisch reflex test; type: functional; design: scale not given: the % may be the effect or the level left; outline: as §1
Rattus norvegicus [12] = assay: Agonist activity at 5HT3 receptor in Sprague-Dawley rat assessed as induction of bradycardia at 50 ug/kg, iv measured after 5 to 30 mins post-treatment by von Bezold-Jarisch reflex test; type: functional; outline: as §1
Rattus norvegicus [13] = assay: Antagonist activity at 5HT3 receptor in Sprague-Dawley rat assessed as inhibition of 1-phenylbiguanide-induced bradycardia at 50 ug/kg, iv administered 5 mins before 1-phenylbiguanide challenge measured after 5 to 30 mins post-treatment by von Bezold-Jarisch reflex test; type: functional; design: scale not given: the % may be the effect or the level left; outline: as §1
[14] = biological target: T5, Adrenergic receptor alpha-1 (Rattus norvegicus, UniProt P15823+P23944+P43140); assay: Displacement of [3H]prazosin from adrenergic alpha1 receptor in rat cortex
T5 sequence (P15823 whole entry): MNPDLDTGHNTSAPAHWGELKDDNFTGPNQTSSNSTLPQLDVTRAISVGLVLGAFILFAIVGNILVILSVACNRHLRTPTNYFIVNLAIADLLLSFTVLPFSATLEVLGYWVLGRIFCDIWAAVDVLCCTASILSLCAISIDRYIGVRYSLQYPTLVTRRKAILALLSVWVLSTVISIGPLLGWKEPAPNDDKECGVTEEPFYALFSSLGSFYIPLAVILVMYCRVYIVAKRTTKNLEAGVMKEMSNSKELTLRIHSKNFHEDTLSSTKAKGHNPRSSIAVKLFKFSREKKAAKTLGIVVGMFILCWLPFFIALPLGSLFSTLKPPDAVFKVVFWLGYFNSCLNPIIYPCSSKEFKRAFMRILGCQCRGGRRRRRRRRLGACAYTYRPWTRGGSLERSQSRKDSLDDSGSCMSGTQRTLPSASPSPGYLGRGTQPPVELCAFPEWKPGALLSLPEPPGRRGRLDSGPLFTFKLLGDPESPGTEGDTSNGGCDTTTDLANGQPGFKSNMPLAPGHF
T5 sequence (P23944 whole entry): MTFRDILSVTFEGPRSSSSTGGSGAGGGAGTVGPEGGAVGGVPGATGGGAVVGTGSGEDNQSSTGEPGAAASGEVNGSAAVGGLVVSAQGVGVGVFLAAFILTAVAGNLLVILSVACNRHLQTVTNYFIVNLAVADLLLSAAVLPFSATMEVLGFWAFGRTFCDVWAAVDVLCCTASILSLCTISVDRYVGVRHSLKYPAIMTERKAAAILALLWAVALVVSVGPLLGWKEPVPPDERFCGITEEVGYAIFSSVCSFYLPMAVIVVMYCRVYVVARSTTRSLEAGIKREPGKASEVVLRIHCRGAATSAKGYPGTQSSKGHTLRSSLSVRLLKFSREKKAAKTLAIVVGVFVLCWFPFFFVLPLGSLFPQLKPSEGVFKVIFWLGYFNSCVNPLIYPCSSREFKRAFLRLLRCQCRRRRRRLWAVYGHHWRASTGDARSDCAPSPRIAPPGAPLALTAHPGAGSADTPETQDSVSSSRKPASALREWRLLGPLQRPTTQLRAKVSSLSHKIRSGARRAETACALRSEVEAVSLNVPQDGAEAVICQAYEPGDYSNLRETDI
T5 sequence (P43140 whole entry): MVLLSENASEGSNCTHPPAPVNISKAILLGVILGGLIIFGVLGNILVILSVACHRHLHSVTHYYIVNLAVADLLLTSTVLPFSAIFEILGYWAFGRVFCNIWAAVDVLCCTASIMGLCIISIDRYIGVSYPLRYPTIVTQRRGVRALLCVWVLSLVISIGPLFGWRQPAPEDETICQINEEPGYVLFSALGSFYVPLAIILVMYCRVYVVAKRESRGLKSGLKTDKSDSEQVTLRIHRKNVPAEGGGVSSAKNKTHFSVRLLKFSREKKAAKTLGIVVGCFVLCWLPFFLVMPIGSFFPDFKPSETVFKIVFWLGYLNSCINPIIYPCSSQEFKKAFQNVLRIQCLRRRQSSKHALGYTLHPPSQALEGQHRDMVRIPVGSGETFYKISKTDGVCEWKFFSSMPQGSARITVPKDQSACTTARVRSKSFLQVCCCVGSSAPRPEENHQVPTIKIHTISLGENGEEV

[15] = biological target: 5-hydroxytryptamine receptor 4 (Cavia porcellus, UniProt O70528); assay: Displacement of [3H]GR-113808 from 5HT4 receptor in guinea pig striatum
Chain of 5-hydroxytryptamine receptor 4 (O70528 whole entry): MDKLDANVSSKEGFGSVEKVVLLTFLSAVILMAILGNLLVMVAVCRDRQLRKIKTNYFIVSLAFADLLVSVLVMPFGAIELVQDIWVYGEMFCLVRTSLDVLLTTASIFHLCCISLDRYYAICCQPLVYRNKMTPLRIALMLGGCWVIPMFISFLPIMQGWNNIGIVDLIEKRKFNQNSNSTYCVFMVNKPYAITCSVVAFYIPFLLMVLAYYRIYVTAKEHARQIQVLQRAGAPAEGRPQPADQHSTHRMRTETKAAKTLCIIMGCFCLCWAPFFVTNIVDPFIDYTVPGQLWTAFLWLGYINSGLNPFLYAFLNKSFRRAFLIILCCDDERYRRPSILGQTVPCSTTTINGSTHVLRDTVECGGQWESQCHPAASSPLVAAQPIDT

IC50 [1]: 1.88 µM
concentration (Rattus norvegicus [3]): 540 nM
Drug uptake (Brain): BLD
Kp [4]: 0.03
Structure (SMILES): O=C(O)CN1CCN(c2nc3cc(F)ccc3n3cccc23)CC1
ED50 (Rattus norvegicus [2]): 0.036 mg/kg

Ki ([5]; read-out: Ki): 0.00049 µM
Ki [6]: > 10 µM
Ki [7]: 9.81 µM
Ki [8]: > 10 µM
Ki (D(1A) dopamine receptor): > 10 µM
Ki (D(2) dopamine receptor): > 10 µM
Structure (SMILES): Cc1cccc2nc(N3CCN(Cc4cnc[nH]4)CC3)c3cccn3c12

Ki ([5]; read-out: Ki): 0.00225 µM
IC50 [1]: 2.63 µM
Structure (SMILES): Oc1ccc2c(c1)nc(N1CCN(Cc3c[nH]cn3)CC1)c1cccn12
ED50 (Rattus norvegicus [2]): 0.028 mg/kg
ID50 (Rattus norvegicus [9]): 0.0065 mg/kg
Activity (Rattus norvegicus [10]): 45%
Activity (Rattus norvegicus [11]): 62%
Activity (Rattus norvegicus [12]): 50%
Activity (Rattus norvegicus [13]): 90%

Ki ([5]; read-out: Ki): 0.0222 µM
Structure (SMILES): Fc1ccc2c(c1)nc(N1CCN(CCn3ccnc3)CC1)c1cccn12

Ki [5]: 0.013 µM
Structure (SMILES): Fc1ccc2c(c1)nc(N1CCN(Cc3ccccc3)CC1)c1cccn12

Activity (Rattus norvegicus [10]): inactive
Ki [14]: > 10 µM
Structure (SMILES): Cc1cccc2nc(N3CCN(Cc4c[nH]cn4)CC3)c3cccn3c12
ED50 (Rattus norvegicus [2]): 0.037 mg/kg
ID50 (Rattus norvegicus [9]): 0.0035 mg/kg
Activity (Rattus norvegicus [11]): 60%

Ki ([5]; read-out: Ki): 0.03 µM
Structure (SMILES): Fc1ccc2c(c1)nc(N1CCN(CC3=NCCN3)CC1)c1cccn12

Structure (SMILES): c1ccc2nc(N3CCNCC3)ccc2c1 [QUIPAZINE]
Ki [15]: > 10 µM
